Source: ChEMBL document CHEMBL1158058, “Cardenolide glycosides from Pergularia tomentosa and their proapoptotic activity in Kaposi's sarcoma cells” (2006)
Calls of active or inactive are those of the source. The calls are words filed in the database; no cut-off is given here.

Tests used:
[1] = system: KS; test: Cytotoxicity against human KS cells after 24 hrs by coulter counter; type: functional, cell-based
How it was run: (§1)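 KS cells (from HIV-1 patients, spontaneously immortalized) seeded at 5 × 10^3 cells/well and left to attach 24 h. Washed in HBSS-10 mM Hepes, serum-starved 12 h, then exposed at 37 °C for 24 h in fresh serum-free medium to a range of concentrations (DMSO vehicle). Washed, then cell number by XTT (OD 490 nm) and Coulter counter. At least three independent experiments in duplicate, mean ± SEM.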

[2] = system: KS; test: Cytotoxicity against human KS cells after 24 hrs by XTT assay; type: functional, cell-based; how it was run: as §1
[3] = system: KS; test: Induction of apoptosis in human KS cells assessed as caspase 3 activity at 10 uM by DEVD-AFC fluorimetric assay; type: functional, cell-based
How it was run: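 KS cells handled as in the treatment protocol (12 h starvation, 1 h 37 °C exposure at 10 µM in DMSO, 24 h further culture in 1% FBS). Lysates incubated with the caspase-3 substrate DEVD-AFC. Fluorescence read as fold over untreated. Three independent experiments in duplicate (n = 6), mean ± SEM.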

[4] = Induction of apoptosis in human KS cells assessed as DNA fragmentation at 10 uM […] by FACS relative to control; type: functional
How it was run: (§2)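 KS cells serum-starved 12 h and washed with HBSS-10 mM HEPES. Preincubated 1 h at 37 °C with compound (1 or 10 µM) in DMSO (final <0.1%), washed, then cultured 24 h in 1% FBS medium. Hypodiploid (sub-G1) fraction counted by FACS against control.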

[5] = system: KS; test: Cytotoxicity against human KS cells at >1 uM after 24 hrs; type: functional, cell-based
[6] = Induction of apoptosis in human KS cells assessed as DNA fragmentation at 1 uM […] by FACS relative to control; type: functional; how it was run: as §2
[7] = system: KS; test: Effect on human KS cell survival assessed as cell detachment at >1 uM by micrograph analysis; type: functional, cell-based

Compound	Activity [1]	Activity [2]	Activity [3]	Activity [4] [%]	Activity [5]	Activity [6] [%]	Activity [7]
C[C@@H]1C[C@@H](O)[C@]2(O)O[C@@H]3C[C@@]4(CO)[C@@H](CC[C@@H]5[C@@H]4C[C@@H](O)[C@]4(C)[C@@H](C6=CC(=O)OC6)CC[C@]54O)C[C@H]3O[C@@H]2O1	Dose-dependent effect	Dose-dependent effect	Active	45	Active	–	–
C[C@]12CC[C@H]3[C@@H](CC[C@H]4C[C@H]5O[C@@H]6O[C@H](CO)C[C@@H](O)[C@]6(O)O[C@@H]5C[C@@]43CO)[C@@]1(O)CC[C@@H]2C1=CC(=O)OC1	Dose-dependent effect	Dose-dependent effect	Active	45	Active	–	–
C[C@@H]1C[C@@H](O)[C@]2(O)O[C@@H]3C[C@@]4(C=O)[C@@H](CC[C@@H]5[C@@H]4CC[C@]4(C)[C@@H](C6=CC(=O)OC6)CC[C@]54O)C[C@H]3O[C@@H]2O1 [CALACTIN]	Dose-dependent effect	Dose-dependent effect	Active	45	Active	–	–
C[C@]12[C@H](O)C[C@H]3[C@@H](CC[C@H]4C[C@H]5O[C@@H]6O[C@H](CO)C[C@@H](O)[C@]6(O)O[C@@H]5C[C@@]43CO)[C@@]1(O)CC[C@@H]2C1=CC(=O)OC1 [GHALAKINOSIDE]	Dose-dependent effect	Dose-dependent effect	Active	45	Active	–	–
C[C@@H]1C[C@@H](O[C@@H]2O[C@H](CO)[C@@H](O)[C@H](O)[C@H]2O)[C@]2(O)O[C@@H]3C[C@@]4(C=O)[C@@H](CC[C@@H]5[C@@H]4CC[C@]4(C)[C@@H](C6=CC(=O)OC6)CC[C@]54O)C[C@H]3O[C@@H]2O1	Dose-dependent effect	Dose-dependent effect	Active	45	Active	35	Active
